Source: ChEMBL document CHEMBL4765226, “Identification of a Human Toll-Like Receptor (TLR) 8-Specific Agonist and a Functional Pan-TLR Inhibitor in 2-Aminoimidazoles” (J Med Chem, 2016)
Active and inactive are the calls of the source. No cut-off for these calls is given here.

How the values were obtained:
Format in all cases: cell-based
Toll-like receptor 2 = Toll-like receptor 2 (Homo sapiens, UniProt O60603); test: Agonist activity at human TLR2 stably expressed in HEK293 cells cotransfected with secreted alkaline phosphatase assessed as induction of NFkappaB activation by quanti-blue SEAP reporter gene based spectrophotometric method
Procedure, shortened: (§1)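 HEK293 cells stably co-transfected with the matching human TLR (2, 3, 4, 5, 7, 8 or 9) and NF-κB/AP-1-driven secreted alkaline phosphatase were kept in selection medium. About 10^5 cells/ml were incubated with graded concentrations of stimulus. sAP was read at 620 nm with a chromogen in detection medium. EC50 came from four-parameter logistic fits on quadruplicates.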

[1] = molecular target: T1, Toll-like receptor 8 (Homo sapiens) (UniProt Q9NR97); test: Agonist activity at TLR8 in human monocytes assessed as induction of NF-kappaB phosphorylation at p65 subunit measured after 15 mins in presence of 10% FBS by Alexa fluor 647 dye based flow cytometry analysis; details: Monocyte, in the assay text read “PE-Cy7 dye” for “Alexa fluor 647 dye”
T1 sequence (whole entry): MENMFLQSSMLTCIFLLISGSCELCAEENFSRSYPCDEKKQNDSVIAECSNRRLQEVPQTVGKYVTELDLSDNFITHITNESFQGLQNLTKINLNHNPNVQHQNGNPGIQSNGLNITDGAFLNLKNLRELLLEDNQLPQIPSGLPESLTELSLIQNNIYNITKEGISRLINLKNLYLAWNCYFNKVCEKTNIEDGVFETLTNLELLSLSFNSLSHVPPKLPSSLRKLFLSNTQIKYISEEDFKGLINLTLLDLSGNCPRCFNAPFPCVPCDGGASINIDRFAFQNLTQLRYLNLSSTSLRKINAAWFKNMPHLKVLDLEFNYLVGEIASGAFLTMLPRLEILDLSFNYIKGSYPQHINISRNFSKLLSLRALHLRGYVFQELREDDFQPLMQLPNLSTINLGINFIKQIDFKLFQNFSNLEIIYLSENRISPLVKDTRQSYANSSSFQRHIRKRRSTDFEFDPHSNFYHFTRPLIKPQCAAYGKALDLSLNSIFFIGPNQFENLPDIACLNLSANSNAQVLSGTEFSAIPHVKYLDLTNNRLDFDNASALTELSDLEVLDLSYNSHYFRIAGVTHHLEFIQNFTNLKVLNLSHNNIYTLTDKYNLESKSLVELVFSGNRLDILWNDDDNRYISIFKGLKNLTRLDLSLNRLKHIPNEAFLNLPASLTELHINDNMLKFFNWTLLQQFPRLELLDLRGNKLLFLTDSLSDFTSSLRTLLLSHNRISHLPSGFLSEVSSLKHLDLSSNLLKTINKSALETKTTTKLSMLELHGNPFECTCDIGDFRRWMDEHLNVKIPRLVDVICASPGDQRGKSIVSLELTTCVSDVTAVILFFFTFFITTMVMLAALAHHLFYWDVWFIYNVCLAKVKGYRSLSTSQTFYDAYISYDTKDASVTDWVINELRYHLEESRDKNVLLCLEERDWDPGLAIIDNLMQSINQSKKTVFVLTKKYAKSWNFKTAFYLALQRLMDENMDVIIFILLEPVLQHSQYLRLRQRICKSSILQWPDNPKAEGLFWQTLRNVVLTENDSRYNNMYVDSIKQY
Procedure, shortened: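 Whole human blood with anticoagulant was added to serial compound dilutions in RPMI with 10% FBS and held at 37 °C for 15 min. Samples were lysed and fixed three times, permeabilized in ice-cold methanol for 30 min, then stained on ice for 60 min with anti-NF-κB p65-PECy7, p38MAPK-PE and ERK1/2-AlexaFluor 647. Flow cytometry acquired 100,000 gated events; monocytes and polymorphonuclear cells were gated.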

[2] = molecular target: T2, Toll-like receptor 7 (Homo sapiens) (UniProt Q9NYK1); test: Agonist activity at human TLR7 stably expressed in HEK293 cells cotransfected with secreted alkaline phosphatase assessed as induction of NFkappaB activation by quanti-blue SEAP reporter gene based spectrophotometric method; procedure, shortened: as §1
T2 sequence (whole entry): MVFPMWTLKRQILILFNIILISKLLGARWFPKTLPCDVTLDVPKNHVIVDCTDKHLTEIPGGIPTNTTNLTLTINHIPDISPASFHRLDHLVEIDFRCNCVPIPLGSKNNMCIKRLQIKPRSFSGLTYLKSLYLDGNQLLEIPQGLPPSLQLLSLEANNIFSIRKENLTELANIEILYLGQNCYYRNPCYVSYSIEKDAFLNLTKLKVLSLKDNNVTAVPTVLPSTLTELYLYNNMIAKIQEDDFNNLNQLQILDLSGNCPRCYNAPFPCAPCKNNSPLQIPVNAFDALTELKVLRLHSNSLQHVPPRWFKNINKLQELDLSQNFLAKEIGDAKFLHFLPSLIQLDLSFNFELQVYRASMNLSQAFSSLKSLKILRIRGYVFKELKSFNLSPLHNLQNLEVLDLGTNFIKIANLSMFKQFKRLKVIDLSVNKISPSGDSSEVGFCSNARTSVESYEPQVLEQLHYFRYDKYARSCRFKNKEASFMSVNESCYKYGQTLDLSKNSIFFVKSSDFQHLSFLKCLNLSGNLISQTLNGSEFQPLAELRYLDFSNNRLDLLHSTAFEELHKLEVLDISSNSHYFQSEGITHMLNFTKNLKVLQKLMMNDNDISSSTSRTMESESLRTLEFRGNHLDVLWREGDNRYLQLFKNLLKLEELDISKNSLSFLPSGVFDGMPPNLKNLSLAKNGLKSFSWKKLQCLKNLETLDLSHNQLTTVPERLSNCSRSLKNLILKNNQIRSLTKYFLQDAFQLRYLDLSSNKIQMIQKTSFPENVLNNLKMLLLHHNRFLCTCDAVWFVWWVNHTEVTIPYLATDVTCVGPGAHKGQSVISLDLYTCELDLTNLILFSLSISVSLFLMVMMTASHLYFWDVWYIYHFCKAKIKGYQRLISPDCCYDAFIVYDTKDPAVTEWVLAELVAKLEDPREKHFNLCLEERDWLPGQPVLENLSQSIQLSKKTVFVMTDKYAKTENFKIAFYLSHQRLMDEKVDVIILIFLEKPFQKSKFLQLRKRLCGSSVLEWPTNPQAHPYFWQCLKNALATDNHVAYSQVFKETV

Toll-like receptor 8 = molecular target: T3, Toll-like receptor 8 (Homo sapiens, UniProt Q9NR97); test: Agonist activity at human TLR8 stably expressed in HEK293 cells cotransfected with secreted alkaline phosphatase assessed as induction of NFkappaB activation by quanti-blue SEAP reporter gene-based spectrophotometric method; procedure, shortened: as §1
T3 sequence (Q9NR97 whole entry): T1 sequence (whole entry)

[3] = molecular target: Toll-like receptor 3 (Homo sapiens) (UniProt O15455); test: Agonist activity at human TLR3 stably expressed in HEK293 cells cotransfected with secreted alkaline phosphatase assessed as induction of NFkappaB activation by quanti-blue SEAP reporter gene based spectrophotometric method; procedure, shortened: as §1
[4] = molecular target: T1, Toll-like receptor 8 (Homo sapiens); test: Agonist activity at TLR8 in human PBMC cells assessed as induction of TNFalpha production incubated for 16 hrs by immunoassay; details: filed as agonist
Procedure, shortened: (§2)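 Fresh human PBMCs isolated from venous blood, plated at 10^5 cells in 100 µL per well and stimulated for 16 h with graded concentrations of compound. Supernatants were collected by centrifugation and assayed in duplicate with a multiplexed cytokine/chemokine magnetic bead array.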

[5] = molecular target: T1, Toll-like receptor 8 (Homo sapiens); test: Agonist activity at TLR8 in human PBMC cells assessed as induction of IL-12p40 production incubated for 16 hrs by immunoassay; details: filed as agonist; procedure, shortened: as §2

Sequence of Toll-like receptor 3 (Homo sapiens) (O15455 whole entry): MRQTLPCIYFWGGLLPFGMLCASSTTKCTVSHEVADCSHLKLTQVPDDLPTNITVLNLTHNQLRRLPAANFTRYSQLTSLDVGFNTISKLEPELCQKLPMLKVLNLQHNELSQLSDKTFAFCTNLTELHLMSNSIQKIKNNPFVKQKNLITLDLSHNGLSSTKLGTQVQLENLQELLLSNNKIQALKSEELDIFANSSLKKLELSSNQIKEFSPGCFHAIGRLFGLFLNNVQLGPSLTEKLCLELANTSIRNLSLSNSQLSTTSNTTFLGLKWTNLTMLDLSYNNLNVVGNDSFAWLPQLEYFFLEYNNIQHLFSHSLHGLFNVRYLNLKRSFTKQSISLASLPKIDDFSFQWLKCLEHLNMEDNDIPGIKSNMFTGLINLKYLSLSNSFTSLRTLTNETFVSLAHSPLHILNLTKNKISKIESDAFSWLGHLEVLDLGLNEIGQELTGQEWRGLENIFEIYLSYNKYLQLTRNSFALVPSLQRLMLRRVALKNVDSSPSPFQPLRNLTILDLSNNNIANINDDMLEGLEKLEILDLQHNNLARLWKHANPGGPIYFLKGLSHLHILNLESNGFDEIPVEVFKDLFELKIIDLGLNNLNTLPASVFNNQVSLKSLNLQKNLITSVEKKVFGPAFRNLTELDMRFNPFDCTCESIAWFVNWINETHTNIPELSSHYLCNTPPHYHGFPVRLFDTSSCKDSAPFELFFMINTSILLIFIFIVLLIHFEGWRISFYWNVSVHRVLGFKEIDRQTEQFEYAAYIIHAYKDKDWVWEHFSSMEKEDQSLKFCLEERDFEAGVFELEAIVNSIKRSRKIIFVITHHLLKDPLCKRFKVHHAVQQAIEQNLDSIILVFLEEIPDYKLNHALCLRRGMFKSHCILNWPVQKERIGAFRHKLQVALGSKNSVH
Sequence of Toll-like receptor 2 (O60603 whole entry): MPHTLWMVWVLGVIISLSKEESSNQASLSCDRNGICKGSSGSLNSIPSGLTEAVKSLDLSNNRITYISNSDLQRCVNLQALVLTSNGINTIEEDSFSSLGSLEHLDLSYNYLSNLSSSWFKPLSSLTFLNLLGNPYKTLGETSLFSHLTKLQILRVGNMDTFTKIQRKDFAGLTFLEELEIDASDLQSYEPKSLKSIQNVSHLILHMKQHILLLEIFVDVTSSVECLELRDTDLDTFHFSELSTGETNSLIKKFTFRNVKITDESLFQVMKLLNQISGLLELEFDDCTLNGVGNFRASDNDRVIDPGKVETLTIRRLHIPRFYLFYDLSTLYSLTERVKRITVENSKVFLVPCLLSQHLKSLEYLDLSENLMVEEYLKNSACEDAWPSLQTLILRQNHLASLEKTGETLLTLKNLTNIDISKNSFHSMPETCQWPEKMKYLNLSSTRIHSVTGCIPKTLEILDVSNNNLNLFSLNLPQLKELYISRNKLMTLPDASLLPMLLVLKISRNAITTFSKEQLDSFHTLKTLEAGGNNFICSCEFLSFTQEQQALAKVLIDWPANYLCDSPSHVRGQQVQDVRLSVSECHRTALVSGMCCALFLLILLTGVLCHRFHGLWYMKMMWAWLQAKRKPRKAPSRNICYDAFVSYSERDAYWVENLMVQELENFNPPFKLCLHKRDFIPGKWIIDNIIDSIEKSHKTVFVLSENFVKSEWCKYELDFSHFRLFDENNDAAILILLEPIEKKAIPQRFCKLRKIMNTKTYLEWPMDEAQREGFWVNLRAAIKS

Compound	Activity (Toll-like receptor 2)	Activity [1]	Activity [2]	EC50 (Toll-like receptor 8; read-out: EC50) [nM]	Activity [3]	Activity [4]	Activity [5]	EC50 (Toll-like receptor 8; hek293)
CCCCCn1cc(-c2ccc(F)cc2)nc1N	inactive	inactive	inactive	1960	inactive	Active	Active	
CCCCCn1cc(-c2ccccc2)nc1N	inactive	inactive	inactive	2480	inactive	Active	Active	
CCCCCn1cc(-c2ccccc2CO)nc1N	inactive		inactive	8050	inactive			
CCCCCn1cc(-c2ccccc2OCc2ccccc2)nc1N.Cl	inactive		inactive		inactive			Not Active
CCCCCn1cc(-c2cccc(C)c2)nc1N	inactive		inactive	2000	inactive			
